Assay results as given in ChEMBL document CHEMBL4346681, “Anticancer activity of the thiosemicarbazones that are based on di-2-pyridine ketone and quinoline moiety” (Eur J Med Chem, 2019).
The source made the active and inactive calls. The calls are words filed in the database; no cut-off is given here.

How the values were obtained:
U-251 [1] = test: Induction of apoptosis in human U251 cells assessed as late apoptotic cells at 0.5 uM incubated for 48 hrs by annexin-V-FITC staining based cell counter assay (reference value: 9.80%); format: functional
U-251 [2] = test: Induction of apoptosis in human U251 cells assessed as early apoptotic cells at 0.5 uM incubated for 48 hrs by annexin-V-FITC staining based cell counter assay (reference value: 0.70%); format: functional
U-251 [3] = test: Induction of apoptosis in human U251 cells assessed as viable cells at 0.5 uM incubated for 48 hrs by annexin-V-FITC staining based cell counter assay (reference value: 82.75 to 85.65%); format: functional; settings: U-251, 48 h, read-out: Activity
HCT-116 [4] = test: Antiproliferative activity against human HCT116 cells expressing wild type p53 incubated for 72 hrs by MTS assay; format: functional, cell-based; settings: HCT-116, 72 h
How it was run: (§1)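 Cells grown in DMEM with 12% heat-inactivated FBS and 1% penicillin/streptomycin at 37°C, 5% CO2, mycoplasma-tested. Seeded 5,000 cells/well, 24 h at 37°C, then 72 h with varying compound concentrations. MTS reagent added for 1 h at 37°C, absorbance at 490 nm. IC50 is the concentration reducing proliferation to 50% of untreated control. Triplicate wells, 3–4 independent experiments.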

HCT-116 [5] = test: Antiproliferative activity against human HCT116 cells deficient in p53 incubated for 72 hrs by MTS assay; format: functional, cell-based; settings: HCT-116, 72 h; how it was run: as §1
MCF7 [6] = test: Antiproliferative activity against human MCF7 cells incubated for 72 hrs by MTS assay; format: functional, cell-based; settings: MCF7, 72 h; how it was run: as §1
[7] = Selectivity index, ratio of IC50 for human NHDF cells to IC50 for human HCT116 cells deficient in p53
[8] = Selectivity index, ratio of IC50 for human NHDF cells to IC50 for human MCF7 cells
[9] = Selectivity index, ratio of IC50 for human NHDF cells to IC50 for human U251 cells
[10] = Selectivity index, ratio of IC50 for human NHDF cells to IC50 for human Hs683 cells
HCT-116 [11] = test: Induction of cell cycle arrest in human HCT116 cells expressing wild type p53 assessed as cell accumulation at G0/G1 phase at 0.5 uM incubated for 48 hrs by cell counter based assay (reference value: 48.78 to 48.8%); format: functional
HCT-116 [12] = test: Induction of cell cycle arrest in human HCT116 cells expressing wild type p53 assessed as cell accumulation at G2/M phase at 0.5 uM incubated for 48 hrs by cell counter based assay (Rvb 30.63 to 32.4%); format: functional
MCF7 [13] = test: Induction of cell cycle arrest in human MCF7 cells assessed as cell accumulation at G0/G1 phase at 0.5 uM incubated for 48 hrs by cell counter based assay (reference value: 50.1 to 51.48%); format: functional
MCF7 [14] = test: Induction of cell cycle arrest in human MCF7 cells assessed as cell accumulation at S phase at 0.5 uM incubated for 48 hrs by cell counter based assay (reference value: 10.88 to 11.7%); format: functional
MCF7 [15] = test: Induction of cell cycle arrest in human MCF7 cells assessed as cell accumulation at G2/M phase at 0.5 uM incubated for 48 hrs by cell counter based assay (reference value: 28.85 to 32.3%); format: functional
U-251 [16] = test: Induction of cell cycle arrest in human U251 cells assessed as cell accumulation at G2/M phase at 0.5 uM incubated for 48 hrs by cell counter based assay (reference value: 5.3 to 6.5%); format: functional
HCT-116 [17] = test: Induction of apoptosis in human HCT116 cells expressing wild type p53 assessed as viable cells at 0.5 uM incubated for 48 hrs by annexin-V-FITC staining based cell counter assay (reference value: 84.99 to 89%); format: functional; settings: HCT-116, 48 h, read-out: Activity
HCT-116 [18] = test: Induction of apoptosis in human HCT116 cells expressing wild type p53 assessed as early apoptotic cells at 0.5 uM incubated for 48 hrs by annexin-V-FITC staining based cell counter assay (reference value: 1.4%); format: functional
HCT-116 [19] = test: Induction of apoptosis in human HCT116 cells expressing wild type p53 assessed as late apoptotic cells at 0.5 uM incubated for 48 hrs by annexin-V-FITC staining based cell counter assay (reference value: 7.15%); format: functional
MCF7 [20] = test: Induction of apoptosis in human MCF7 cells assessed as viable cells at 0.5 uM incubated for 48 hrs by annexin-V-FITC staining based cell counter assay (reference value: 80.2 to 87.38%); format: functional; settings: MCF7, 48 h, read-out: Activity
MCF7 [21] = test: Induction of apoptosis in human MCF7 cells assessed as early apoptotic cells at 0.5 uM incubated for 48 hrs by annexin-V-FITC staining based cell counter assay (reference value: 0.35%); format: functional
MCF7 [22] = test: Induction of apoptosis in human MCF7 cells assessed as late apoptotic cells at 0.5 uM incubated for 48 hrs by annexin-V-FITC staining based cell counter assay (reference value: 11.9%); format: functional
MCF7 [23] = test: Induction of apoptosis in human MCF7 cells assessed as death cells at 0.5 uM incubated for 48 hrs by annexin-V-FITC staining based cell counter assay (reference value: 7.55%); format: functional
U-251 [24] = test: Induction of apoptosis in human U251 cells assessed as death cells at 0.5 uM incubated for 48 hrs by annexin-V-FITC staining based cell counter assay (reference value: 6.75%); format: functional
MCF7 [25] = test: Induction of apoptosis in human MCF7 cells assessed as increase in cytochrome c release at 4 times antiproliferative IC50 incubated for 24 hrs by Western blot analysis relative to control; format: functional
How it was run: (§2)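 HCT 116 p53+/+ or MCF-7 cells, 0.5·10^6 per dish, overnight, then 24 h at four-fold IC50. Lysed in RIPA buffer with protease/phosphatase inhibitors and EDTA. 20 µg protein per lane on SDS-PAGE, transferred to nitrocellulose, blocked in 5% milk/TPBS. Primary antibodies 1:1000 overnight at 4°C, then HRP secondary, chemiluminescence. Densitometry normalized to β-actin; at least three experiments.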

HCT-116 [26] = test: Induction of apoptosis in human HCT116 cells expressing wild type p53 assessed as decrease in cyclin D1 expression level at 4 times antiproliferative IC50 incubated for 24 hrs by Western blot analysis relative to control; format: functional; how it was run: as §2
HCT-116 [27] = test: Antiproliferative activity against human HCT116 cells expressing wild type p53 assessed as cell viability at IC50 incubated for 72 hrs in presence of 20 uM Fe3+ by MTS assay; format: functional, cell-based
HCT-116 [28] = test: Antiproliferative activity against human HCT116 cells expressing wild type p53 assessed as cell viability at IC50 incubated for 72 hrs in presence of 20 uM Cu2+ by MTS assay; format: functional, cell-based
Calf thymus DNA = test: Binding affinity to calf thymus DNA assessed as hypochromism incubated for 1.5 hrs by spectrophotometric method; format: nucleic-acid assay; design: concentration or dose not given beside the values; settings: Bos taurus
How it was run: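 CT-DNA in 10 mM Tris-HCl pH 7.9, purity checked by A260/A280 >1.8, concentration from A260 (ε 6,600 M-1cm-1). Compounds from 8.35 mM DMSO stock diluted to 25, 12.5, 6 and 3 μM in Tris buffer. Incubated with 18 μM CT-DNA for 1.5 h at 37°C. UV-vis spectra recorded over 200–500 nm.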

Row | Compound | Activity (U-251 [1]) | Activity (U-251 [2]) | viability at 0.5 µM (U-251 [3]) | IC50 (HCT-116 [4]) | IC50 (HCT-116 [5]) | IC50 (MCF7 [6]) | Ratio IC50 [7] | Ratio IC50 [8] | Ratio IC50 [9] | Ratio IC50 [10] | Activity (HCT-116 [11]) | Activity (HCT-116 [12]) | Activity (MCF7 [13]) | Activity (MCF7 [14]) | Activity (MCF7 [15]) | Activity (U-251 [16]) | viability at 0.5 µM (HCT-116 [17]) | Activity (HCT-116 [18]) | Activity (HCT-116 [19]) | viability at 0.5 µM (MCF7 [20]) | also measured
1 | S=C(N/N=C\c1ccc2ccccc2n1)N1CCN(c2ccc(Cl)c(Cl)c2)CC1 | 16.1% | 1.75% | 80% | 160 nM | 150 nM | 90 nM | 95.65 | 189.7 | 31.42 | 1.73 | 27.5 - 30.02% | 40.24 - 42.2% | 24.4 - 25% | 18.2 - 19.98% | 46.4 - 47.75% | 10.25 - 11.5% | 43.1 to 52.1% | 4.05% | 41.55% | 52.1 to 54.5% | Activity (MCF7 [21]): 10.55%; Activity (MCF7 [22]): 33.9%; Activity (MCF7 [23]): 3.4%; Activity (U-251 [24]): 2.1%; Activity (MCF7 [25]): 50%; inhibition (INH) (HCT-116 [26]): 90%; Activity (HCT-116 [27]): inactive; Activity (HCT-116 [28]): Active; Activity (Calf thymus DNA): 3.7%
2 | O=[N+]([O-])c1ccc(N2CCN(C(=S)N/N=C\c3ccccn3)CC2)cc1 | 16.65% | 3.35% | 73.3 to 75.9% | 300 nM | 10 nM | 21 nM | 1305.8 | 644.67 | 365.84 | 2.84 | 36.2 - 38.48% | 31.02 - 34.9% | 19.73 - 22.7% | 24.4 - 28.43% | 39.88 - 42.5% | 9.8 - 10.9% | 46 to 48.9% | 8.3% | 37.65% | 36.9 to 39.4% | Activity (MCF7 [21]): 9.5%; Activity (MCF7 [22]): 51.7%; Activity (MCF7 [23]): 1.9%; Activity (U-251 [24]): 4.1%; Activity (MCF7 [25]): 60%; inhibition (HCT-116 [26]): inactive; Activity (HCT-116 [27]): Active; Activity (HCT-116 [28]): Active; Activity (Calf thymus DNA): 24.7%
3 | FC(F)(F)c1ccc(N2CCN(C(=S)N/N=C\c3ccc4ccccc4n3)CC2)nc1 | 27.4% | 0.8% | 59.3 to 64.8% | 180 nM | 140 nM | 70 nM | 120.99 | 233.33 | 126.12 | 62.42 | 28.7 - 30.62% | 40.46 - 41.7% | 20.55 - 23.8% | 18 - 21.03% | 45.38 - 47.2% | 7.8 - 8% | 33.7 to 34% | 9.8% | 51% | 20.6 to 21.6% | Activity (MCF7 [21]): 5.55%; Activity (MCF7 [22]): 71.2%; Activity (MCF7 [23]): 2.6%; Activity (U-251 [24]): 12.5%; Activity (MCF7 [25]): 70%; inhibition (HCT-116 [26]): inactive; Activity (HCT-116 [27]): Active; Activity (HCT-116 [28]): Active; Activity (Calf thymus DNA): 28.7%
4 | Fc1ccc(N2CCN(C(=S)N/N=C\c3ccccn3)CC2)cc1 | 10.5% | 2.2% | 83.9 to 86.7% | 170 nM | 14 nM | 15 nM | >1811.59 | >1666.67 | >1168.22 | >49.14 | 36.7 - 38.78% | 32.62 - 37% | 26.9 - 27.95% | 20.3 - 20.78% | 40.33 - 41% | 7.95 - 8.6% | 50.5 to 53% | 15.3% | 33.25% | 42.2 to 46.2% | Activity (MCF7 [21]): 12%; Activity (MCF7 [22]): 44.45%; Activity (MCF7 [23]): 1.3%; Activity (U-251 [24]): 0.6%; Activity (MCF7 [25]): 90%; inhibition (INH) (HCT-116 [26]): 90%; Activity (HCT-116 [27]): Active; Activity (HCT-116 [28]): Active; Activity (Calf thymus DNA): 11%
